Measured values of several laboratories.
Lines come from different studies, so protocols differ.
Target: Interleukin-1 receptor-associated kinase 1 (IRAK1, Homo sapiens, UniProt P51617)

| Compound | read-out | technique | concentration | remaining binding [%] |
| --- | --- | --- | --- | --- |
| CCN1CCN(Cc2ccc(C(=O)Nc3ccc(C)c(Oc4ccc5c(c4)CC(=O)N5)c3)cc2C(F)(F)F)CC1 | binding | competition with immobilised ligand | 1 µM | 100 |
| CNC(=O)[C@@H]1CC[C@@H](n2c(-c3ccc4cnccc4c3)nc3ccc(C(=O)NCc4cccc(C(N)=O)c4)cc32)C1 | binding | competition with immobilised ligand | 1 µM | 100 |
| C[C@@H]1CCN(c2nccc(-c3cnn4ncccc34)n2)C1 | binding |  | 1 µM | 98 |
| CCCOc1ccc([C@H]2[C@H](C(=O)O)[C@@H](c3ccc4c(c3)OCO4)CN2CC(=O)Nc2c(CC)cccc2CC)cc1 | cell-free assay | competition with immobilised ligand | 1 µM | 67 |
| CN(C)c1nccc(-c2cnc3ncccn23)n1 | binding |  | 1 µM | 65 |
| O=C(Nc1c[nH]nc1C(=O)NC1CCNCC1)c1cc(F)cc(F)c1 | binding | competition with immobilised ligand | 1 µM | 95 |
| c1cnn2ncc(-c3ccnc(N4CCC45COC5)n3)c2c1 | binding |  | 1 µM | 76 |
| O=C(c1ccc(Nc2nccc(-c3cc4ccccc4s3)n2)cc1)N1CCC(N2CCCC2)CC1 | binding | competition with immobilised ligand | 1 µM | 3.2 |
| Cc1c(NC(=O)c2cc(C(N)=O)nc3cc(F)ccc23)c(C(F)(F)F)nn1Cc1ccc(C(C)(C)C)cc1 | cell-free assay | competition with immobilised ligand | 1 µM | 100 |
| N[C@H]1CCN(c2nccc(-c3cnn4ncccc34)n2)C1 | binding |  | 1 µM | 90 |
| c1cncc(-c2cccc(Nc3nccc(NC4CCCCC4)n3)c2)c1 | binding | competition with immobilised ligand | 10 µM | 9.9 |
| CCS(=O)(=O)c1cc2cc(C[C@](O)(CC(C)(C)c3ccc(F)cc3C(N)=O)C(F)(F)F)[nH]c2cn1 | cell-free assay | competition with immobilised ligand | 1 µM | 99 |
| CN(C)c1ncc(F)c(-c2cnn3ncccc23)n1 | binding |  | 1 µM | 66 |
| O=C(c1ccc(Nc2ncc(Cl)c(-c3ccc(Cl)s3)n2)cc1)N1CCC(N2CCCC2)CC1 | binding | competition with immobilised ligand | 1 µM | 0.05 |
| COc1cnc(Nc2cccc(S(N)(=O)=O)c2)nc1N1CCN(c2ccccc2)C(=O)C1 | binding | competition with immobilised ligand | 1 µM | 55 |
| Cc1c(NC(=O)c2cc(C(N)=O)nc3cc(F)ccc23)c(C(F)(F)F)nn1Cc1ccc(C#N)cc1 | cell-free assay | competition with immobilised ligand | 1 µM | 70 |
| O=C(NCCCN1CCOCC1)c1ccc(Nc2nccc(-c3cc4ccccc4s3)n2)cc1 | binding | competition with immobilised ligand | 1 µM | 3.3 |
| COc1ccc2cc(OCC3(C(=O)O)CN(C(=O)c4ccc(F)cc4)C3)ccc2c1 | cell-free assay | competition with immobilised ligand | 1 µM | 100 |
| C[C@@H](c1ccc(-n2cnc3c(N)ncnc32)cc1)N1CCc2nn(C)c(Cc3ccccc3)c2C1=O | binding | competition with immobilised ligand | 0.1 µM | 69 |
| CN(c1ccnc(CNc2nc(Nc3ccc4c(c3)CC(=O)N4)ncc2C(F)(F)F)n1)S(C)(=O)=O | cell-free assay | competition with immobilised ligand | 1 µM | 13 |
| Cc1cnn2ncc(-c3ccnc(N(C)C)n3)c2c1 | binding |  | 1 µM | 100 |
